# Experimental data of several laboratories.
# Lines come from different studies, so protocols differ.
# Target: Cyclin-dependent kinase-like 1 (CDKL1, Homo sapiens, UniProt Q00532)
SMILES,test,setting,quantity,value
Cc1ccc(C(=O)Nc2ccc(CN3CCN(C)CC3)c(C(F)(F)F)c2)cc1C#Cc1cnc2cccnn12,enzyme activity,23.5 nM,remaining activity,85%
Nc1ncnc2occ(-c3ccc(NC(=O)Nc4cc(C(F)(F)F)ccc4F)cc3)c12,cell-free assay,20 µM,remaining signal,0.55%
CO[C@@H](C)c1c(Nc2ccc([C@@H](N(C)C(=O)C3CCS(=O)(=O)CC3)C(F)(F)F)cc2)cnc2cc(Cl)nn12,"cell-free assay, competition with immobilised ligand",1 µM,remaining binding,74%
CN1CC(Oc2cnc(C#N)cc2-c2ccn3nc(NC(=O)C4CC4)cc3c2)C1,"enzyme activity, inhibitor",1 µM,inhibition,5%
CCC1(CC)NC(=O)c2c(c3ccc(Cl)c(Cl)c3n2C)C1C#N (centres unmarked),"thermal stability, DSF",10 µM,ΔTm,0 °C
COc1cc(Cl)c(C(=O)N[C@@H](CN[C@H]2CC[C@@H](N)CC2)Cc2ccc(C#N)cc2)cc1-c1ccc(CN[C@H](C)c2ccc(C)cc2)o1,"enzyme activity, inhibitor",1 µM,remaining activity,101%
NS(=O)(=O)c1cc(NC(=O)C2(c3ccccc3Cl)CC2)ccc1Oc1cccc(Cl)c1,"binding, competition with immobilised ligand",1 µM,remaining binding,99%
Cn1c2c(Cl)c(Cl)ccc2c2cc(N)[nH]c(=O)c21,"thermal stability, DSF",10 µM,ΔTm,0.3 °C
